Experimental data published in ChEMBL document CHEMBL4364282, “Engineered Substrate for Cyclooxygenase-2: A Pentapeptide Isoconformational to Arachidonic Acid for Managing Inflammation” (J Med Chem, 2019).
Activity calls are given as the source filed them. The calls are words filed in the database; no cut-off is given here. Peptide text beside a SMILES is read from it. * marks the point of attachment. Cbz = O=C(OCc1ccccc1)*; Boc = CC(C)(C)OC(=O)*

Key:
[1] = test system: Rattus norvegicus; test: Analgesic activity in Wistar rat model of acetic-acid-induced writhing assessed as inhibition of writhing numbers at 5 to 10 mg/kg, ip preincubated for 30 mins followed by acetic acid induction and measured for 30 mins relative to control; format: functional
How it was run: (§1)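 Male Wistar rats (250-300 g) in groups of 5. Writhing (abdominal contraction, trunk twisting, hind-leg extension) was induced by intraperitoneal acetic acid, and writhes were counted. Test doses were 5 and 10 mg/kg, with a vehicle control and indomethacin 10 mg/kg as reference. Data are mean±SEM (n=5), analysed by one-way ANOVA with Tukey's test (p<.05 vs control).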

[2] = target: T1, Prostaglandin G/H synthase 1 (Ovis aries, UniProt P05979); test: Inhibition of ovine COX-1 assessed as reduction in prostaglandin production preincubated for 10 mins followed by arachidonic acid addition and measured after 2 mins by EIA method
T1 sequence (P05979 whole entry): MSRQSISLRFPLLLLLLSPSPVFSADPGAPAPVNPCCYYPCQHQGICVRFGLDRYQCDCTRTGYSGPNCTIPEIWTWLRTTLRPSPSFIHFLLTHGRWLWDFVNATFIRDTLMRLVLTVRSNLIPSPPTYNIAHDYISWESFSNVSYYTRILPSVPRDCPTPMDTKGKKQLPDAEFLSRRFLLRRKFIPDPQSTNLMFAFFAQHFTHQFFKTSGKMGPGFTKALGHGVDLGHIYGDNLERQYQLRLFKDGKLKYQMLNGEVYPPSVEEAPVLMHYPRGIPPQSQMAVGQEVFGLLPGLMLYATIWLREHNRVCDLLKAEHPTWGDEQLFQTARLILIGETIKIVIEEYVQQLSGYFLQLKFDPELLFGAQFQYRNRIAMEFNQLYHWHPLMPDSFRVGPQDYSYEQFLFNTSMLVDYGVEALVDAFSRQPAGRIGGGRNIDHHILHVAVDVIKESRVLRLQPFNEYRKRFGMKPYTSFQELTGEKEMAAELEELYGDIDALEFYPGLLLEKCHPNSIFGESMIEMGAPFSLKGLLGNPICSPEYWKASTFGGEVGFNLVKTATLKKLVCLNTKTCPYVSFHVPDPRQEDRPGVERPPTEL

[3] = test system: Rattus norvegicus; test: Analgesic activity in Wistar rat model of formalin-induced hyperalgesia assessed as reduction in number of formalin-evoked paw flinching during neurogenic phase at 10 mg/kg preincubated for 30 mins followed by formalin treatment and measured during first 5 mins post formalin injection relative to control; format: functional; design: scale not given: the % may be the effect or the level left
How it was run: (§2)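 Formalin paw test in male Wistar rats (250-300 g), 5 per group. Flinching was counted separately in the neurogenic and inflammatory phases. Modulator studies used pre-treatment with substance P, L-NAME or L-arginine (NO precursor) in three groups each. Data are mean±SEM (n=5), analysed by one-way ANOVA with Tukey's test (p<.05 vs control).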

[4] = target: Prostaglandin G/H synthase 1 (Homo sapiens, UniProt P23219); test: Inhibition of COX-1 in human whole blood assessed as reduction in calcium ionophore A23187-stimulated thromboxane B2 production by measuring thromboxane B2 level at 1 uM preincubated for 60 mins followed by calcium ionophore A23187 stimulation and measured after 30 mins by ELISA (reference value: 1.4 ng/mL); format: tissue-based; settings: 0.5 h
Prostaglandin G/H synthase 1 (Homo sapiens, UniProt P23219), sequence (P23219 whole entry): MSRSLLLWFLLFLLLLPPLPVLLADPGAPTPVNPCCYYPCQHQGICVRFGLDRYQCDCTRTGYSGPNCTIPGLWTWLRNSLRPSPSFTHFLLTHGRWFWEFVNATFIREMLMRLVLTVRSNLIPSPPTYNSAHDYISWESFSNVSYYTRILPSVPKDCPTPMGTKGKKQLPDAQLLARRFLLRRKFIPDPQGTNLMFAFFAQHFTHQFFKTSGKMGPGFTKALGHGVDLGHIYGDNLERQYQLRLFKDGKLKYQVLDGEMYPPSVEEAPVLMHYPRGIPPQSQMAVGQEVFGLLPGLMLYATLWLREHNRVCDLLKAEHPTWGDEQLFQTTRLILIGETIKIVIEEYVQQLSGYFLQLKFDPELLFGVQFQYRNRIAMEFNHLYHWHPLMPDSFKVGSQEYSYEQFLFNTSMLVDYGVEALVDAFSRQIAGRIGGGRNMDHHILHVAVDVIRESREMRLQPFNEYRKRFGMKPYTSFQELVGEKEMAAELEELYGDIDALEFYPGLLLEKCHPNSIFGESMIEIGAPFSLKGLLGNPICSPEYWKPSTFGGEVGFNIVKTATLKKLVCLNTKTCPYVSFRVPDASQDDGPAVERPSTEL
How it was run: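 Human whole blood stimulated with calcium ionophore to drive COX-1, with thromboxane B2 formation measured. The test concentration was 1 μM, and indomethacin 1 μM served as reference.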

[5] = test system: Rattus norvegicus; test: Analgesic activity in Wistar rat model of formalin-induced hyperalgesia assessed as reduction in number of formalin-evoked paw flinching during inflammatory phase at 10 mg/kg preincubated for 30 mins followed by formalin treatment and measured after 15 to 30 mins relative to control; format: functional; design: scale not given: the % may be the effect or the level left; how it was run: as §2
[6] = test system: Rattus norvegicus; test: (§3) Analgesic activity in Wistar rat model of formalin-induced hyperalgesia assessed as reduction in number of formalin-evoked paw flinching during neurogenic phase at 10 mg/kg administered intraperitoneally 30 mins after substance P injection followed by formalin induction after 30 mins and measured during first 5 mins post formalin injection; format: functional, organism-based; how it was run: as §2
[7] = test system: Rattus norvegicus; test: as §3, with “nitric oxide precursor L-arginine” for “substance P”; format: functional, organism-based; how it was run: as §2
[8] = test system: Rattus norvegicus; test: as §3, with “inflammatory” for “neurogenic”, “after 15 to 30” for “during first 5”; format: functional, organism-based; how it was run: as §2
[9] = test system: Rattus norvegicus; test: as §3, with “inflammatory” for “neurogenic”, “nitric oxide precursor L-arginine” for “substance P”, “after 15 to 30” for “during first 5”; format: functional, organism-based; how it was run: as §2
[10] = test system: Rattus norvegicus; test: as §3, with “NOS inhibitor L-NAME” for “substance P”; format: functional, organism-based; how it was run: as §2
[11] = test system: Rattus norvegicus; test: as §3, with “inflammatory” for “neurogenic”, “NOS inhibitor L-NAME” for “substance P”, “after 15 to 30” for “during first 5”; format: functional, organism-based; how it was run: as §2
[12] = test system: Rattus norvegicus; test: Anti-inflammatory activity in Wistar rat assessed as inhibition of carrageenan-induced paw edema at 10 mg/kg, ip preincubated for 1 hr followed by carrageenan challenge and measured for 6 hrs; format: functional, organism-based
How it was run: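 Carrageenan-induced paw inflammation in male Wistar rats (250-300 g), three groups of 5 animals. Data are mean±SEM (n=5), analysed by one-way ANOVA with Tukey's multiple range test (p<.05 vs control).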

[13] = Acute toxicity in Wistar rat assessed as induction of morphological lesions in myocardium at 2000 mg/kg, po measured after 14 days by histological analysis; format: organism-based; settings: in vivo, 336 h
How it was run: (§4)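 Acute oral toxicity per OECD guideline: rats fasted 4 h, then vehicle or single dose of 50, 300 or 2000 mg kg^-1; three rats per group. Animals observed for 14 days; one animal from the high-dose group and one control then sacrificed for tissue histology examined for lesions. Male Wistar rats, 250-300 g.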

[14] = Acute toxicity in Wistar rat assessed as induction of morphological lesions in kidney at 2000 mg/kg, po measured after 14 days by histological analysis; format: organism-based; settings: in vivo, 336 h; how it was run: as §4
[15] = Acute toxicity in Wistar rat assessed as induction of morphological lesions in liver at 2000 mg/kg, po measured after 14 days by histological analysis; format: organism-based; settings: in vivo, 336 h; how it was run: as §4
[16] = Drug metabolism in Wistar rat assessed as 2-((S)-2-((S)-1-(2-aminoacetyl)pyrrolidine-2-carboxamido)propanamido)acetic acid formation at 10 mg/kg, ip measured after 6 hrs by LC-MS analysis; format: ADME, organism-based; settings: in vivo
How it was run: (§5)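 Blood serum was taken from treated rats at 30, 60, 90 and 120 min. Proteins were removed by centrifugation, and the supernatants were analysed by LC-MS with HRMS identification of peptide fragments. Breakdown was assessed up to 6 h.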

[17] = Drug metabolism in Wistar rat assessed as (S)-1-(2-((S)-2-aminopropanamido)acetyl)pyrrolidine-2-carboxylic acid formation at 10 mg/kg, ip measured after 6 hrs by LC-MS analysis; format: ADME, organism-based; settings: in vivo; how it was run: as §5
[18] = Drug metabolism in Wistar rat assessed as (S)-2-((S)-1-(2-((S)-2-aminopropanamido)acetyl)pyrrolidine-2-carboxamido)propanoic acid formation at 10 mg/kg, ip measured after 6 hrs by LC-MS analysis; format: ADME, organism-based; settings: in vivo; how it was run: as §5
[19] = Drug metabolism in Wistar rat assessed as methyl 2-((S)-2-((S)-1-(2-aminoacetyl)pyrrolidine-2-carboxamido)propanamido)acetate formation at 10 mg/kg, ip measured after 6 hrs by LC-MS analysis; format: ADME, organism-based; settings: in vivo; how it was run: as §5
[20] = Drug metabolism in Wistar rat assessed as 2-((S)-2-((S)-1-(2-((S)-2-aminopropanamido)acetyl)pyrrolidine-2-carboxamido)propanamido)acetic acid formation at 10 mg/kg, ip measured after 6 hrs by LC-MS analysis; format: ADME, organism-based; settings: in vivo; how it was run: as §5
[21] = target: T2, Prostaglandin G/H synthase 2 (Homo sapiens, UniProt P35354); test: Substrate activity at COX-2 (unknown origin) in DMSO-d6 assessed as chemical shift of NH protons of alanine residues by 1H NMR analysis; format: ADME
T2 sequence (P35354 whole entry): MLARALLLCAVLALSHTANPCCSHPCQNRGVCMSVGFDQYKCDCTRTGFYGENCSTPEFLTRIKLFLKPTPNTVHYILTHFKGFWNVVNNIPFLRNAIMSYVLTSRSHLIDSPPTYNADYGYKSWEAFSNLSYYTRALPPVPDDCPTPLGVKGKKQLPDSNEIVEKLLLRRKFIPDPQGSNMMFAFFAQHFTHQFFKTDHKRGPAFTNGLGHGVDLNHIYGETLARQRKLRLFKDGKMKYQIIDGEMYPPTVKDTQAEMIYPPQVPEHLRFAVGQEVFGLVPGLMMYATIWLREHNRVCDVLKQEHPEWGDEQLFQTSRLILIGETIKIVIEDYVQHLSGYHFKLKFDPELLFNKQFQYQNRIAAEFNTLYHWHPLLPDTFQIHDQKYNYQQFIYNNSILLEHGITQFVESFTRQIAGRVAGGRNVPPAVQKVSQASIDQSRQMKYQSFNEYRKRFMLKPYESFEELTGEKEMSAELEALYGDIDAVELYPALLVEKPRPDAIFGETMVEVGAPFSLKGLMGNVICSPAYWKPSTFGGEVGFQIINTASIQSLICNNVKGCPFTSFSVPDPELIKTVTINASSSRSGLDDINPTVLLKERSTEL

[22] = target: T2, Prostaglandin G/H synthase 2; test: Substrate activity at COX-2 (unknown origin) in DMSO-d6 assessed as chemical shift of NH protons of glycine residues by 1H NMR analysis; format: ADME
[23] = test system: Rattus norvegicus; test: Analgesic activity in Wistar rat model of acetic-acid-induced writhing assessed as inhibition of writhing numbers at 10 mg/kg, ip preincubated for 30 mins followed by acetic acid induction and measured for 30 mins; format: functional, organism-based; how it was run: as §1
[24] = substrate: CCCCC/C=C\C/C=C\C/C=C\C/C=C\CCCC(=O)O; test: (§6) Substrate activity at COX-2 (unknown origin) in pH 7.5 HEPES buffer assessed as enzyme-mediated test compound metabolism by measuring Km by LC-MS analysis; format: ADME, Homo sapiens
[25] = substrate: COC(=O)CNC(=O)[C@H](C)NC(=O)[C@@H]1CCCN1C(=O)CNC(=O)[C@H](C)N; test: as §6; format: ADME, Homo sapiens

COC(=O)[C@H](Cc1ccccc1)NC(=O)[C@@H]1CCCN1C(=O)CNC(=O)[C@H](CCSC)NC(=O)OCc1ccccc1 (Cbz-MGPF-OMe)
Activity [1]: Active
IC50 [2]: 0.5 µM

COC(=O)CNC(=O)[C@H](C)NC(=O)[C@@H]1CCCN1C(=O)CNC(=O)[C@H](C)NC(=O)OCc1ccccc1 (Cbz-AGPAG-OMe)
Activity [1]: 80%

COC(=O)CNC(=O)[C@H](C)NC(=O)[C@@H]1CCCN1C(=O)CNC(=O)[C@H](C)N (H-AGPAG-OMe)
Activity [3]: 56%
Activity [1]: 80%
Activity [4]: 1.2 ng/mL
Activity [5]: 80%
Activity [6]: inactive
Activity [7]: inactive
Activity [8]: inactive
Activity [9]: inactive
Activity [10]: Active
Activity [11]: Active
Activity [12]: Active
Activity [13]: Non-Toxic
Activity [14]: Non-Toxic
Activity [15]: Non-Toxic
Drug metabolism [16]: Metabolite_Detected
Drug metabolism [17]: Metabolite_Detected
Drug metabolism [18]: Metabolite_Detected
Drug metabolism [19]: Metabolite_Detected
Drug metabolism [20]: Metabolite_Detected
Activity [21]: Active
Activity [22]: Active

COC(=O)CNC(=O)[C@H](CCSC)NC(=O)[C@H](Cc1ccccc1)NC(=O)[C@@H]1CCCN1C(=O)OC(C)(C)C (Boc-PFMG-OMe)
Activity [1]: Active
IC50 [2]: 50 µM

COc1ccc2c(c1)c(CC(=O)O)c(C)n2C(=O)c1ccc(Cl)cc1 [INDOMETHACIN]
Activity [3]: inactive
Activity [23]: Active
Activity [4]: 0.7 ng/mL
Activity [5]: Active
Activity [12]: Active

COC(=O)CNC(=O)[C@H](Cc1ccccc1)NC(=O)[C@@H]1CCCN1C(=O)[C@H](Cc1ccccc1)NC(=O)[C@H](C)NC(=O)OCc1ccccc1 (Cbz-AFPFG-OMe)
Activity [1]: Active
IC50 [2]: 600 µM

B1: Prostaglandin G/H synthase 2 (Homo sapiens) (protein)
chain: MLARALLLCAVLALSHTANPCCSHPCQNRGVCMSVGFDQYKCDCTRTGFYGENCSTPEFLTRIKLFLKPTPNTVHYILTHFKGFWNVVNNIPFLRNAIMSYVLTSRSHLIDSPPTYNADYGYKSWEAFSNLSYYTRALPPVPDDCPTPLGVKGKKQLPDSNEIVEKLLLRRKFIPDPQGSNMMFAFFAQHFTHQFFKTDHKRGPAFTNGLGHGVDLNHIYGETLARQRKLRLFKDGKMKYQIIDGEMYPPTVKDTQAEMIYPPQVPEHLRFAVGQEVFGLVPGLMMYATIWLREHNRVCDVLKQEHPEWGDEQLFQTSRLILIGETIKIVIEDYVQHLSGYHFKLKFDPELLFNKQFQYQNRIAAEFNTLYHWHPLLPDTFQIHDQKYNYQQFIYNNSILLEHGITQFVESFTRQIAGRVAGGRNVPPAVQKVSQASIDQSRQMKYQSFNEYRKRFMLKPYESFEELTGEKEMSAELEALYGDIDAVELYPALLVEKPRPDAIFGETMVEVGAPFSLKGLMGNVICSPAYWKPSTFGGEVGFQIINTASIQSLICNNVKGCPFTSFSVPDPELIKTVTINASSSRSGLDDINPTVLLKERSTEL
Km [24]: 210 µM
kcat [24]: 200 s⁻¹
kcat/Km [24]: 950000 M⁻¹ s⁻¹
Km [25]: 21 µM
kcat [25]: 13.2 s⁻¹
kcat/Km [25]: 630000 M⁻¹ s⁻¹
